According to ChEMBL document CHEMBL1649407, “Part I: Synthesis, cancer chemopreventive activity and molecular docking study of novel quinoxaline derivatives” (Eur J Med Chem, 2011):

Key:
[1] = Cytotoxicity against human Raji cells assessed as cell viability at 1000 molar ratio by trypan blue staining method
Mus musculus [2] = assay: Toxicity in topically treated ICR mouse assessed as lesional damage; assay type: organism-based; conditions: in vivo, topical_or_ocular
Summary of the method: (§1)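 Treated areas of shaved back skin were inspected during the DMBA/TPA two-stage study, where test compound (85 nmol in acetone) was applied topically before each twice-weekly TPA promotion. Scored for lesional damage and for inflammation (edema, erosion, ulcer).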

Mus musculus [3] = assay: Inhibition of DMBA-initiated/TPA-promoted carcinogenesis in ICR mouse assessed as mouse bearing papillomas at 85 nmol administered 1 hr before TPA treatment measured after 5 weeks by two-stage carcinogenesis test; assay type: functional; set-up: scale not given: the % may be the effect or the level left
Summary of the method: (§2)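 Female SPF ICR mice, 6 weeks old, 15 per group, backs shaved. Initiation: topical DMBA (390 nmol) in 0.1 mL acetone. Promotion began one week later: TPA (1.7 nmol) in 0.1 mL acetone, twice weekly. Test compound (85 nmol) in 0.1 mL acetone applied topically 1 h before each promotion. Papilloma-bearing mice and papillomas per mouse scored weekly for 20 weeks. Tumor type confirmed histologically. Student's t-test.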

Mus musculus [4] = assay: Inhibition of DMBA-initiated/TPA-promoted carcinogenesis in ICR mouse assessed as mouse bearing papillomas at 85 nmol administered 1 hr before TPA treatment measured after 3 weeks by two-stage carcinogenesis test; assay type: functional; set-up: scale not given: the % may be the effect or the level left; summary of the method: as §2
Mus musculus [5] = organism: Mus musculus; assay: Toxicity in ICR mouse assessed as change in body weight; assay type: organism-based; conditions: in vivo
Summary of the method: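 Mice from the DMBA/TPA two-stage skin study received topical test compound in acetone before each TPA promotion. Body-weight gain was followed during the 20-week experiment. Food and water ad libitum, five mice per cage at 24 ± 2 °C.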

Mus musculus [6] = assay: Inhibition of DMBA-initiated/TPA-promoted carcinogenesis in ICR mouse assessed as mouse bearing papillomas at 85 nmol administered 1 hr before TPA treatment measured after 16 weeks by two-stage carcinogenesis test; assay type: functional; set-up: scale not given: the % may be the effect or the level left; summary of the method: as §2
Mus musculus [7] = assay: Inhibition of DMBA-initiated/TPA-promoted carcinogenesis in ICR mouse assessed as mouse bearing papillomas at 85 nmol administered 1 hr before TPA treatment measured after 15 weeks by two-stage carcinogenesis test; assay type: functional; set-up: scale not given: the % may be the effect or the level left; summary of the method: as §2
Mus musculus [8] = assay: Inhibition of DMBA-initiated/TPA-promoted carcinogenesis in ICR mouse assessed as mouse bearing papillomas at 85 nmol administered 1 hr before TPA treatment measured after 18 weeks by two-stage carcinogenesis test; assay type: functional; set-up: scale not given: the % may be the effect or the level left; summary of the method: as §2
Mus musculus [9] = assay: Inhibition of DMBA-initiated/TPA-promoted carcinogenesis in ICR mouse assessed as mouse bearing papillomas at 85 nmol administered 1 hr before TPA treatment measured after 9 weeks by two-stage carcinogenesis test; assay type: functional; set-up: scale not given: the % may be the effect or the level left; summary of the method: as §2
Mus musculus [10] = assay: Inhibition of DMBA-initiated/TPA-promoted carcinogenesis in ICR mouse assessed as mouse bearing papillomas at 85 nmol administered 1 hr before TPA treatment measured after 8 weeks by two-stage carcinogenesis test; assay type: functional; set-up: scale not given: the % may be the effect or the level left; summary of the method: as §2
Mus musculus [11] = assay: Inhibition of DMBA-initiated/TPA-promoted carcinogenesis in ICR mouse assessed as mouse bearing papillomas at 85 nmol administered 1 hr before TPA treatment measured after 1 week by two-stage carcinogenesis test; assay type: functional; set-up: scale not given: the % may be the effect or the level left; summary of the method: as §2
Mus musculus [12] = assay: Inhibition of DMBA-initiated/TPA-promoted carcinogenesis in ICR mouse assessed as mouse bearing papillomas at 85 nmol administered 1 hr before TPA treatment measured after 4 weeks by two-stage carcinogenesis test; assay type: functional; set-up: scale not given: the % may be the effect or the level left; summary of the method: as §2
Mus musculus [13] = assay: Inhibition of DMBA-initiated/TPA-promoted carcinogenesis in ICR mouse assessed as mouse bearing papillomas at 85 nmol administered 1 hr before TPA treatment measured after 20 weeks by two-stage carcinogenesis test; assay type: functional; set-up: scale not given: the % may be the effect or the level left; summary of the method: as §2
Mus musculus [14] = assay: Inhibition of DMBA-initiated/TPA-promoted carcinogenesis in ICR mouse assessed as mouse bearing papillomas at 85 nmol administered 1 hr before TPA treatment measured after 6 weeks by two-stage carcinogenesis test; assay type: functional; set-up: scale not given: the % may be the effect or the level left; summary of the method: as §2
Mus musculus [15] = assay: Inhibition of DMBA-initiated/TPA-promoted carcinogenesis in ICR mouse assessed as mouse bearing papillomas at 85 nmol administered 1 hr before TPA treatment measured after 2 weeks by two-stage carcinogenesis test; assay type: functional; set-up: scale not given: the % may be the effect or the level left; summary of the method: as §2
Mus musculus [16] = assay: Inhibition of DMBA-initiated/TPA-promoted carcinogenesis in ICR mouse assessed as mouse bearing papillomas at 85 nmol administered 1 hr before TPA treatment measured after 10 weeks by two-stage carcinogenesis test; assay type: functional; set-up: scale not given: the % may be the effect or the level left; summary of the method: as §2
Mus musculus [17] = assay: Inhibition of DMBA-initiated/TPA-promoted carcinogenesis in ICR mouse assessed as mouse bearing papillomas at 85 nmol administered 1 hr before TPA treatment measured after 17 weeks by two-stage carcinogenesis test; assay type: functional; set-up: scale not given: the % may be the effect or the level left; summary of the method: as §2
Mus musculus [18] = assay: Inhibition of DMBA-initiated/TPA-promoted carcinogenesis in ICR mouse assessed as mouse bearing papillomas at 85 nmol administered 1 hr before TPA treatment measured after 19 weeks by two-stage carcinogenesis test; assay type: functional; set-up: scale not given: the % may be the effect or the level left; summary of the method: as §2
Mus musculus [19] = assay: Inhibition of DMBA-initiated/TPA-promoted carcinogenesis in ICR mouse assessed as mouse bearing papillomas at 85 nmol administered 1 hr before TPA treatment measured after 11 weeks by two-stage carcinogenesis test; assay type: functional; set-up: scale not given: the % may be the effect or the level left; summary of the method: as §2
Mus musculus [20] = assay: Inhibition of DMBA-initiated/TPA-promoted carcinogenesis in ICR mouse assessed as mouse bearing papillomas at 85 nmol administered 1 hr before TPA treatment measured after 12 weeks by two-stage carcinogenesis test; assay type: functional; set-up: scale not given: the % may be the effect or the level left; summary of the method: as §2
Mus musculus [21] = assay: Inhibition of DMBA-initiated/TPA-promoted carcinogenesis in ICR mouse assessed as mouse bearing papillomas at 85 nmol administered 1 hr before TPA treatment measured after 14 weeks by two-stage carcinogenesis test; assay type: functional; set-up: scale not given: the % may be the effect or the level left; summary of the method: as §2
Mus musculus [22] = assay: Inhibition of DMBA-initiated/TPA-promoted carcinogenesis in ICR mouse assessed as mouse bearing papillomas at 85 nmol administered 1 hr before TPA treatment measured after 13 weeks by two-stage carcinogenesis test; assay type: functional; set-up: scale not given: the % may be the effect or the level left; summary of the method: as §2
Mus musculus [23] = assay: Toxicity in topically treated ICR mouse assessed as inflammation; assay type: organism-based; conditions: in vivo, topical_or_ocular; summary of the method: as §1
Mus musculus [24] = assay: Inhibition of DMBA-initiated/TPA-promoted carcinogenesis in ICR mouse assessed as mouse bearing papillomas at 85 nmol administered 1 hr before TPA treatment measured after 7 weeks by two-stage carcinogenesis test; assay type: functional; set-up: scale not given: the % may be the effect or the level left; summary of the method: as §2

Structure (SMILES): Oc1nc2ccccc2nc1O
- viability at 1000 molar ratio ([1]; Raji cells): 60%

Structure (SMILES): Clc1nc2ccccc2nc1Cl
- viability at 1000 molar ratio ([1]; raji): 50%

Structure (SMILES): N#Cc1c(-c2ccccc2)nc(Sc2nc3ccccc3nc2Cl)[nH]c1=O
- viability at 1000 molar ratio ([1]; Raji cells): 60%

Structure (SMILES): C=CCn1c(=O)c(N/N=C/c2ccccc2)nc2ccccc21
- viability at 1000 molar ratio ([1]; Raji cells): 60%

Structure (SMILES): C=CCN(/N=C/c1ccccc1OC)c1nc2ccccc2n(CC=C)c1=O
- Activity (Mus musculus [2]): Non-toxic
- Activity (Mus musculus [3]): 0%
- Activity (Mus musculus [4]): 0%
- Activity (Mus musculus [5]): Non-toxic
- Activity (Mus musculus [6]): 66.6%
- Activity (Mus musculus [7]): 60%
- Activity (Mus musculus [8]): 80%
- Activity (Mus musculus [9]): 13.3%
- Activity (Mus musculus [10]): 13.3%
- Activity (Mus musculus [11]): 0%
- Activity (Mus musculus [12]): 0%
- Activity (Mus musculus [13]): 86.6%
- Activity (Mus musculus [14]): 0%
- Activity (Mus musculus [15]): 0%
- Activity (Mus musculus [16]): 20%
- viability at 1000 molar ratio ([1]; Raji cells): 60%
- Activity (Mus musculus [17]): 73.3%
- Activity (Mus musculus [18]): 86.6%
- Activity (Mus musculus [19]): 26.6%
- Activity (Mus musculus [20]): 33.3%
- Activity (Mus musculus [21]): 60%
- Activity (Mus musculus [22]): 46.6%
- Activity (Mus musculus [23]): Non-toxic
- Activity (Mus musculus [24]): 0%

Structure (SMILES): CCOC(=O)Cn1c(=O)c(N/N=C/c2ccccc2OC)nc2ccccc21
- viability at 1000 molar ratio ([1]; Raji cells): 60%

Structure (SMILES): O=c1[nH]c2ccccc2nc1N/N=C/c1ccccc1
- viability at 1000 molar ratio ([1]; Raji cells): 60%

Structure (SMILES): NNc1nc2ccccc2[nH]c1=O
- viability at 1000 molar ratio ([1]; Raji cells): 60%

Structure (SMILES): O=c1[nH]c2ccccc2nc1Cl
- viability at 1000 molar ratio ([1]; Raji cells): 50%

Structure (SMILES): C=CCn1c(=O)c(N/N=C/c2ccccc2OC)nc2ccccc21
- viability at 1000 molar ratio ([1]; Raji cells): 60%

Structure (SMILES): COc1ccccc1/C=N/Nc1nc2ccccc2[nH]c1=O
- viability at 1000 molar ratio ([1]; Raji cells): 60%

Structure (SMILES): Clc1nc2ccccc2nc1SCc1nc2ccccc2[nH]1
- viability at 1000 molar ratio ([1]; Raji cells): 60%

Structure (SMILES): Nc1nc2ccccc2[nH]c1=O
- viability at 1000 molar ratio ([1]; Raji cells): 60%

Structure (SMILES): N#Cc1c(-c2ccc(O)cc2)nc(Sc2nc3ccccc3nc2Cl)[nH]c1=O
- viability at 1000 molar ratio ([1]; Raji cells): 60%

Structure (SMILES): N#Cc1c(-c2ccc(F)cc2)nc(Sc2nc3ccccc3nc2Cl)[nH]c1=O
- viability at 1000 molar ratio ([1]; Raji cells): 60%

Structure (SMILES): c1ccc2nc3c(nc2c1)[nH]c1cccc[n+]13
- viability at 1000 molar ratio ([1]; Raji cells): 60%

Structure (SMILES): c1ccc2nc3c(nc2c1)nc1ccccn13
- viability at 1000 molar ratio ([1]; Raji cells): 60%

Structure (SMILES): CCOC(=O)Cn1c(=O)c(N/N=C/c2ccccc2)nc2ccccc21
- viability at 1000 molar ratio ([1]; Raji cells): 60%

Structure (SMILES): CCOC(=O)CN(/N=C/c1ccccc1OC)c1nc2ccccc2n(CC(=O)OCC)c1=O
- viability at 1000 molar ratio ([1]; Raji cells): 60%

Structure (SMILES): Clc1nc2ccccc2nc1Sc1nc2ccccc2[nH]1
- viability at 1000 molar ratio ([1]; Raji cells): 60%
